Laboratory results as given in ChEMBL document CHEMBL1275298, “Synthesis and anti-inflammatory activity evaluation of some novel 6-alkoxy(phenoxy)-[1,2,4]triazolo[3,4-a]phthalazine-3-amine derivatives” (2010).
The source made the active and inactive calls. The calls are words filed in the database; no cut-off is given here.

Legend:
Mus musculus [1] = test: Antiinflammatory activity in mouse assessed as inhibition of xylene-induced ear edema at 100 mg/kg, ip after 0.5 hrs relative to control; assay type: functional; details: route intraperitoneal
Outline: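 Kunming mice, 20-25 g, 10 per group. Freshly prepared DMSO solution given i.p. at 0.05 mL/20 g; vehicle-only (DMSO) controls. Xylene ear edema test run 0.5 h after dosing; mice killed 30 min after xylene, 7 mm plugs cut from treated and untreated ears, and edema taken as the plug weight difference. Reported as % edema reduction versus vehicle.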

Mus musculus [2] = test: Antiinflammatory activity in mouse assessed as inhibition of xylene-induced ear edema at 200 mg/kg, po administered 5 hrs before xylene challenge measured after 3 hrs post dose; assay type: functional
Outline: (§1)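 Kunming mice, 20-25 g, 10 per group. Compound homogenized in 0.5% CMC-Na and given orally at 0.2 mL/10 g; vehicle controls got 0.5% CMC-Na. Xylene applied 1, 2, 3, 4, 5 or 24 h after dosing (3 h for 50 and 100 mg/kg). Killed 30 min later; 7 mm ear plugs weighed, treated minus untreated. Result given as % edema reduction versus CMC-Na controls.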

Mus musculus [3] = test: Antiinflammatory activity in mouse assessed as inhibition of xylene-induced ear edema at 200 mg/kg, po administered 24 hrs before xylene challenge measured after 3 hrs post dose; assay type: functional; outline: as §1
Mus musculus [4] = test: Antiinflammatory activity in mouse assessed as inhibition of xylene-induced ear edema at 200 mg/kg, po administered 4 hrs before xylene challenge measured after 3 hrs post dose; assay type: functional; outline: as §1
Mus musculus [5] = test: Antiinflammatory activity in mouse assessed as inhibition of xylene-induced ear edema at 200 mg/kg, po administered 2 hrs before xylene challenge measured after 3 hrs post dose; assay type: functional; outline: as §1
Mus musculus [6] = test: Antiinflammatory activity in mouse assessed as inhibition of xylene-induced ear edema at 200 mg/kg, po administered 1 hr before xylene challenge measured after 3 hrs post dose; assay type: functional; outline: as §1
Mus musculus [7] = test: Antiinflammatory activity in mouse assessed as inhibition of xylene-induced ear edema at 200 mg/kg, po administered 3 hrs before xylene challenge measured after 3 hrs post dose; assay type: functional; outline: as §1
Mus musculus [8] = test: Antiinflammatory activity in mouse assessed as inhibition of xylene-induced ear edema at 100 mg/kg, po administered 3 hrs before xylene challenge measured after 3 hrs post dose; assay type: functional; outline: as §1
Mus musculus [9] = test: Antiinflammatory activity in mouse assessed as inhibition of xylene-induced ear edema at 50 mg/kg, po administered 3 hrs before xylene challenge measured after 3 hrs post dose; assay type: functional; outline: as §1
Mus musculus [10] = test: Antiinflammatory activity in mouse assessed as inhibition of xylene-induced ear edema at 200 mg/kg, po administered 1 to 24 hrs before xylene challenge measured after 4 hrs post dose; assay type: functional, organism-based; design: dose 200 mg/kg; outline: as §1

Cc1ccc(Oc2nn3c(N)nnc3c3ccccc23)cc1 showed an inhibition in vivo at 100 mg/kg (Mus musculus [1]) of 52.7%.
Compound Nc1nnc2c3ccccc3c(Oc3cccc(Cl)c3)nn12 has an inhibition in vivo at 100 mg/kg (Mus musculus [1]) of 68.8%.
In the case of CCCCCCOc1nn2c(N)nnc2c2ccccc12, the inhibition in vivo at 100 mg/kg (Mus musculus [1]) was 39.5%.
Compound Nc1ccccc1Oc1nn2c(N)nnc2c2ccccc12 has an inhibition in vivo at 100 mg/kg (Mus musculus [1]) of 38.4%.
Compound Nc1ccc(Oc2nn3c(N)nnc3c3ccccc23)cc1 has an inhibition in vivo at 200 mg/kg (Mus musculus [2]) of 55.9%, an inhibition in vivo at 200 mg/kg (Mus musculus [3]) of 18.9% and an inhibition in vivo at 200 mg/kg (Mus musculus [4]) of 80.6%. The inhibition in vivo at 200 mg/kg (Mus musculus [5]) was 81.3%, the inhibition in vivo at 100 mg/kg (Mus musculus [1]) was 83% and the inhibition in vivo at 200 mg/kg (Mus musculus [6]) was 60.5%. The inhibition in vivo at 200 mg/kg (Mus musculus [7]) was 84.3%, the inhibition in vivo at 100 mg/kg (Mus musculus [8]) was 37.9% and the inhibition in vivo at 50 mg/kg (Mus musculus [9]) was 22.8%.
Work on Nc1nnc2c3ccccc3c(Oc3ccccc3)nn12 yielded an inhibition in vivo at 100 mg/kg (Mus musculus [1]) of 55%.
CCCCCCCCOc1nn2c(N)nnc2c2ccccc12 gave an inhibition in vivo at 100 mg/kg (Mus musculus [1]) of 58%.
With CC(C)Oc1nn2c(N)nnc2c2ccccc12 the inhibition in vivo at 100 mg/kg (Mus musculus [1]) was 39.4%.
Compound CCCCOc1nn2c(N)nnc2c2ccccc12 has an inhibition in vivo at 100 mg/kg (Mus musculus [1]) of 67.6%.
Compound Nc1nnc2c3ccccc3c(Oc3ccccc3Cl)nn12 has an inhibition in vivo at 200 mg/kg (Mus musculus [2]) of 57.2%, an inhibition in vivo at 200 mg/kg (Mus musculus [3]) of 8.24% and an inhibition in vivo at 200 mg/kg (Mus musculus [4]) of 64.1%. It also gave an inhibition in vivo at 200 mg/kg (Mus musculus [5]) of 59%, an inhibition in vivo at 100 mg/kg (Mus musculus [1]) of 81.2% and an inhibition in vivo at 200 mg/kg (Mus musculus [6]) of 52.7%. For the same compound, the inhibition (Mus musculus [10]) was “Active”, the inhibition in vivo at 200 mg/kg (Mus musculus [7]) was 75% and the inhibition in vivo at 100 mg/kg (Mus musculus [8]) was 46.7%. It also gave an inhibition in vivo at 50 mg/kg (Mus musculus [9]) of 30.8%.
Cc1ccccc1Oc1nn2c(N)nnc2c2ccccc12 gave an inhibition in vivo at 100 mg/kg (Mus musculus [1]) of 68.3%.
With Nc1cccc(Oc2nn3c(N)nnc3c3ccccc23)c1 the inhibition in vivo at 100 mg/kg (Mus musculus [1]) was 68%.
For Nc1nnc2c3ccccc3c(Oc3ccc(Br)cc3)nn12, the inhibition in vivo at 100 mg/kg (Mus musculus [1]) was 48.4%.
For Cc1cccc(Oc2nn3c(N)nnc3c3ccccc23)c1, the inhibition in vivo at 100 mg/kg (Mus musculus [1]) was 68%.
For CCCCCCCOc1nn2c(N)nnc2c2ccccc12, the inhibition in vivo at 100 mg/kg (Mus musculus [1]) was 65.7%.
Work on Nc1nnc2c3ccccc3c(Oc3ccc(Cl)cc3)nn12 yielded an inhibition in vivo at 100 mg/kg (Mus musculus [1]) of 75%.
Nc1nnc2c3ccccc3c(Oc3ccc(Cl)cc3Cl)nn12 gave an inhibition in vivo at 100 mg/kg (Mus musculus [1]) of 40.4%.
Work on CC(C)Cc1ccc(C(C)C(=O)O)cc1 (centres undefined) [IBUPROFEN] yielded an inhibition in vivo at 200 mg/kg (Mus musculus [2]) of 23.4%, an inhibition in vivo at 200 mg/kg (Mus musculus [3]) of 13.2% and an inhibition in vivo at 200 mg/kg (Mus musculus [4]) of 36.3%. It also gave an inhibition in vivo at 200 mg/kg (Mus musculus [5]) of 38.6%, an inhibition in vivo at 100 mg/kg (Mus musculus [1]) of 61.2% and an inhibition in vivo at 200 mg/kg (Mus musculus [6]) of 29.6%. It also gave an inhibition in vivo at 200 mg/kg (Mus musculus [7]) of 64.6% and an inhibition in vivo at 100 mg/kg (Mus musculus [8]) of 26.9%.
Compound Nc1nnc2c3ccccc3c(Oc3ccc(F)cc3)nn12 has an inhibition in vivo at 100 mg/kg (Mus musculus [1]) of 48.8%.
With COc1ccc(Oc2nn3c(N)nnc3c3ccccc23)cc1 the inhibition in vivo at 100 mg/kg (Mus musculus [1]) was 44%.
